Test results as given in ChEMBL document CHEMBL3797181, “Structure-Based Optimization of a Small Molecule Antagonist of the Interaction Between WD Repeat-Containing Protein 5 (WDR5) and Mixed-Lineage Leukemia 1 (MLL1)” (J Med Chem, 2016).
Positions of bridges follow the written chain, without caps; N, C: chain ends. Non-standard residues stand in square brackets, D forms with d. Residues, ends and D or L forms follow the SMILES beside them. *: point of attachment. d(αMeK) = C[C@@](N)(CCCCN)C(=O)O; dPhg = N[C@@H](C(=O)O)c1ccccc1; Isobutyryl = CC(C)C(=O)*; Abu = CC[C@H](N)C(=O)O

Experiments:
[1] = Apparent solubility of compound in DMSO; type: physicochemical
[2] = Apparent solubility of compound in methanol; type: physicochemical
[3] = Apparent solubility of compound in acetonitrile; type: physicochemical
[4] = Apparent permeability from basolateral to apical side in human Caco2 cells; type: ADME, cell-based; settings: Caco-2
[5] = Metabolic stability in mouse plasma assessed as parent compound remaining after 0.5 hrs; type: ADME, cell-free; settings: read-out: Stability
[6] = Half life in NOD/SCID mouse plasma at 3 mg/kg, iv; type: ADME, organism-based
Procedure, shortened: (§1)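 Female NOD-SCID mice, n = 3 per route, received 3 mg/kg IV or 30 mg/kg IP, with an undosed control group (n = 3). Blood was drawn at 5, 15, 30 min and 1, 2, 4, 6 and 24 h. Plasma was separated by centrifugation and stored at −80 °C until analysis. Cmax, Tmax, t1/2, AUC, Cl and VD were derived.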

[7] = Bioavailability in NOD/SCID mouse plasma at 30 mg/kg, ip up to 24 hrs; type: ADME, organism-based
[8] = Clearance in NOD/SCID mouse plasma at 3 mg/kg, iv up to 24 hrs; type: ADME, organism-based; procedure, shortened: as §1
[9] = Apparent permeability from apical to basolateral side in human Caco2 cells; type: ADME, cell-based; settings: Caco-2
[10] = AUC in NOD/SCID mouse plasma at 30 mg/kg, ip up to 24 hrs; type: ADME, organism-based; set-up: dose 30 mg/kg, time < 24 hr, route intraperitoneal; procedure, shortened: as §1
[11] = Cmax in NOD/SCID mouse plasma at 3 mg/kg, iv up to 24 hrs; type: ADME, organism-based; set-up: dose 3 mg/kg, route intravenous; procedure, shortened: as §1
[12] = Tmax in NOD/SCID mouse plasma at 30 mg/kg, ip; type: ADME, organism-based; procedure, shortened: as §1
[13] = Cmax in NOD/SCID mouse plasma at 30 mg/kg, ip up to 24 hrs; type: ADME, organism-based; set-up: dose 30 mg/kg, route intraperitoneal; procedure, shortened: as §1
[14] = AUC in NOD/SCID mouse plasma at 3 mg/kg, iv up to 24 hrs; type: ADME, organism-based; set-up: time < 24 hr, dose 3 mg/kg, route intravenous; procedure, shortened: as §1
[15] = Volume of distribution in NOD/SCID mouse plasma at 3 mg/kg, iv up to 24 hrs; type: ADME, organism-based; procedure, shortened: as §1
[16] = Tmax in NOD/SCID mouse plasma at 3 mg/kg, iv; type: ADME, organism-based; procedure, shortened: as §1
[17] = Metabolic stability in mouse liver microsomes assessed as parent compound remaining after 0.5 hrs; type: ADME; settings: read-out: Stability
[18] = Growth inhibition of human MOLM13 cells assessed as reduction in cell viability after 3 days; type: functional; settings: MOLM-13, 72 h
[19] = Growth inhibition of human KOPN8 cells assessed as reduction in cell viability after 3 days; type: functional; settings: KOPN-8, 72 h
[20] = test system: MV4-11; test: Growth inhibition of human MV4-11 cells assessed as reduction in cell viability after 3 days; type: functional; settings: MV4-11, 72 h

Row | solubility [1] | solubility [2] | solubility [3] | SMILES | also measured
1 | soluble | soluble | soluble | Cc1cccc(C(=O)Nc2cc(-c3ccc(CN4CCOCC4)cc3)ccc2N2CCN(C)CC2)c1 | 
2 | soluble | soluble | soluble | Cc1cccc(C(=O)Nc2cc(-c3ccc(N4CCCC4)cc3)ccc2N2CCN(C)CC2)c1 | 
3 | soluble | soluble | soluble | Cc1cccc(C(=O)Nc2cc(-c3cccc4c3OCC4)ccc2N2CCN(C)CC2)c1 | 
4 | soluble | soluble | soluble | Cc1cccc(C(=O)Nc2cc(-c3ccccc3CN3CCOCC3)ccc2N2CCN(C)CC2)c1 | 
5 | soluble | soluble | soluble | Cc1cccc(C(=O)Nc2cc(-c3cccc(CN4CCOCC4)c3)ccc2N2CCN(C)CC2)c1 | 
6 |  |  |  | CN1CCN(c2ccc(-c3cccc(CN4CCOCC4)c3)cc2NC(=O)c2c[nH]c(=O)cc2C(F)(F)F)CC1 | Papp B→A [4]: 168 nm/s; remaining at 0.5 h [5]: 100%; half-life [6]: 287 min; bioavailability [7]: 67%; clearance [8]: 3.23 L/h/kg; Papp A→B [9]: 1 nm/s; AUC at 24 h [10]: 6.81 µg·h/mL; Cmax [11]: 1.26 µM; Tmax [12]: 15 min; Cmax [13]: 6.85 µM; AUC at 24 h [14]: 1.01 µg·h/mL; Vd [15]: 15.6 L/kg; Tmax [16]: 5 min; remaining at 0.5 h [17]: 85%
7 | soluble | soluble | soluble | Cc1cccc(C(=O)Nc2cc(-c3cccc(N4CCCC4)c3)ccc2N2CCN(C)CC2)c1 | 
8 | soluble | soluble | soluble | Cc1cccc(C(=O)Nc2cc(-c3ccc4c(c3)CCO4)ccc2N2CCN(C)CC2)c1 | 
9 |  |  |  | CC[C@@H]1NC(=O)[C@H](CCCNC(=N)N)NC(=O)[C@](C)(NC(=O)C(C)C)CCCCNC(=O)[C@@H](c2ccccc2)NC1=O (Isobutyryl-[d(αMeK)]R[Abu][dPhg]; lactam 1-C) | GI50 [18]: 24 µM; GI50 [19]: 29.7 µM; GI50 [20]: 12.4 µM
